Source: ChEMBL document CHEMBL1132105, “Substituted analogues of GV150526 as potent glycine binding site antagonists in animal models of cerebral ischemia” (J Med Chem, 1999)

Legend:
Glutamate NMDA receptor = assay: Inhibition of [3H]glycine binding to N-methyl-D-aspartate glutamate receptor in synaptic membranes of rat cerebral cortex; assay type: cell membranes
Procedure, shortened: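 Crude synaptic membranes from adult rat cerebral cortex; 20 nM [3H]glycine, 50 mM Tris/citrate pH 7.10, 20 min at 4 °C. Seven concentrations in duplicate; stock 5 mM in DMSO. Ki from at least six-point inhibition curves by nonlinear fitting; geometric mean of at least three experiments.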

Albumin = Albumin (Rattus norvegicus, UniProt P02770); assay: Binding to rat serum albumin
Mus musculus [1] = assay: Inhibition of NMDA-induced convulsions in mice by the compound when administered by intravenous route; assay type: functional
Procedure, shortened: (§1)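 Male CD-1 mice (18-29 g); test compound given iv (1 min) or po (1 h) before icv NMDA (1 nmol/mouse). Animals observed 30 min for generalized seizures and scored protected if none occurred. Percentage protected per group recorded; ED50 estimated with 95% confidence limits.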

Mus musculus [2] = assay: Inhibition of NMDA-induced convulsions in mice by the compound when administered by peroral route; assay type: functional; conditions: po; procedure, shortened: as §1
[3] = molecular target: Glutamate receptor ionotropic, AMPA (Rattus norvegicus, UniProt P19490+P19491+P19492+P19493); assay: Inhibition of binding of [3H]AMPA to Ionotropic glutamate receptor AMPA in synaptic membranes of rat cerebral cortex; assay type: cell membranes
Procedure, shortened: (§2)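 Rat cortical membrane radioligand binding; compounds from 5 mM DMSO stock tested at five concentrations, 10 nM to 100 µM, with a reference compound as internal control.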

[4] = Inhibition of binding of [3H]CPP in presence of glutamate to glutamate binding site of N-methyl-D-aspartate glutamate receptor in synaptic membranes of rat cerebral cortex; assay type: cell membranes
Rattus norvegicus [5] = assay: Postischemic effect of the compound in the MACo model in rats measured 24 hr after occlusion at an intravenous dose of 1 mg/kg.; assay type: functional
Procedure, shortened: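 Male Sprague-Dawley rats (280-350 g), permanent distal MCA electrocoagulation under chloral hydrate; single iv bolus 1 mg/kg given 6 h after occlusion, vehicle 3% DMSO in water. Infarct volume from TTC-stained 0.5 mm coronal slices 24 h after occlusion, trapezoidal rule, n = 8.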

Rattus norvegicus [6] = assay: Preischemic effect of the compound in the MACo model in rats measured 24 hr after occlusion at an intravenous dose of 0.1 mg/kg.; assay type: functional
Procedure, shortened: (§3)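 Permanent distal MCA electrocoagulation in male Sprague-Dawley rats (280-350 g) under chloral hydrate (400 mg/kg ip), normothermic; compound iv 5 min before occlusion, in 3% DMSO in water. At 24 h, 0.5 mm coronal slices stained with 2% TTC (37 °C, 20 min); infarct volume by trapezoidal rule, n = 8; reduction vs vehicle.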

Rattus norvegicus [7] = species on record: Rattus norvegicus; assay: Percent damage reduction; assay type: functional; set-up: concentration or dose not given beside the values; procedure, shortened: as §3
Rattus norvegicus [8] = assay: Preischemic effect of the compound in the MACo model in rats measured 24 hr after occlusion at an intravenous dose of 0.3 mg/kg.; assay type: functional; procedure, shortened: as §3
Rattus norvegicus [9] = assay: Preischemic effect of the compound in the MACo model in rats measured 24 h after occlusion at an intravenous dose of 1 mg/kg.; assay type: functional; procedure, shortened: as §3
Rattus norvegicus [10] = assay: Preischemic effect of the compound in the MACo model in rats measured 24 hr after occlusion at an intravenous dose of 3 mg/kg.; assay type: functional; procedure, shortened: as §3
[11] = Effective dose was evaluated; assay type: functional
[12] = molecular target: Glutamate receptor ionotropic, kainate; assay: Inhibition of binding of [3H]kainate to Ionotropic glutamate receptor kainate in synaptic membranes of rat cerebral cortex; assay type: cell membranes; procedure, shortened: as §2

Chain of Albumin (P02770 whole entry): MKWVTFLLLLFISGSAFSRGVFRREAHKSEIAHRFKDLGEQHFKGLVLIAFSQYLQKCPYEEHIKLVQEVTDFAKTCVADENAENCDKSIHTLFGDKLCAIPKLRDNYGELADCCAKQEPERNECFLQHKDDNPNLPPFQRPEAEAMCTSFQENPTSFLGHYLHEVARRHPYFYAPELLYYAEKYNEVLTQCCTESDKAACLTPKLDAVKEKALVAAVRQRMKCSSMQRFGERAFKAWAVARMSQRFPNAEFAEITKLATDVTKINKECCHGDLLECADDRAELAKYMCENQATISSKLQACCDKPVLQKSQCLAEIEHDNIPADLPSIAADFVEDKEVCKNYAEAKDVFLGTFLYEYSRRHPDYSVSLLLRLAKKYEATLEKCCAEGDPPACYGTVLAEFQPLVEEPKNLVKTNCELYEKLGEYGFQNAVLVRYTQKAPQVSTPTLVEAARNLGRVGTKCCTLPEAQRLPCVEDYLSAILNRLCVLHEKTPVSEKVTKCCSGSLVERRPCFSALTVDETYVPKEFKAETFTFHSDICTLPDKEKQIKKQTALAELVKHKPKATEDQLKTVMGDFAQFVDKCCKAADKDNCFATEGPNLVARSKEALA

Log Ki (Glutamate NMDA receptor)	RSA tR (Albumin)	SMILES	further results
-7.69		COc1ccc(NC(=O)NCc2ccc(NC(=O)/C=C/c3c(C(=O)[O-])[nH]c4cc(Cl)cc(Cl)c34)cc2)cc1.[Na+]	
	141.2 min	O=C(/C=C/c1c(C(=O)[O-])[nH]c2cc(Cl)cc(Cl)c12)NC12CC3CC(CC(C3)C1)C2.[Na+]	
-7.93		C[C@@H](NC(N)=O)c1ccc(NC(=O)/C=C/c2c(C(=O)[O-])[nH]c3cc(Cl)cc(Cl)c23)cc1.[Na+]	
	23.2 min	Nc1ccc(NC(=O)/C=C/c2c(C(=O)[O-])[nH]c3cc(Cl)cc(Cl)c23)cc1.[Na+]	
-8.8	28.3 min	NC(=O)Nc1ccc(NC(=O)/C=C/c2c(C(=O)[O-])[nH]c3cc(Cl)cc(Cl)c23)cc1.[Na+]	ED50 (Mus musculus [1]): 0.55 mg/kg; ED50 (Mus musculus [2]): 9.6 mg/kg
-7.91	34.1 min	CC/N=C(\S)NCc1ccc(NC(=O)/C=C/c2c(C(=O)[O-])[nH]c3cc(Cl)cc(Cl)c23)cc1.[Na+]	
	25.7 min	O=C(/C=C/c1c(C(=O)[O-])[nH]c2cc(Cl)cc(Cl)c12)NC1CCCCC1.[Na+]	
	31.6 min	CC(=O)Nc1ccc(NC(=O)/C=C/c2c(C(=O)[O-])[nH]c3cc(Cl)cc(Cl)c23)cc1.[Na+]	
-7.83		O=C(/C=C/c1c(C(=O)[O-])[nH]c2cc(Cl)cc(Cl)c12)Nc1ccc(CNC(=O)Nc2cccnc2)cc1.[Na+]	
-8.2		C[C@H](NC(N)=O)c1ccc(NC(=O)/C=C/c2c(C(=O)[O-])[nH]c3cc(Cl)cc(Cl)c23)cc1.[Na+]	
	66.9 min	O=C(/C=C/c1c(C(=O)[O-])[nH]c2cc(Cl)cc(Cl)c12)NCc1ccccc1.[Na+]	
-8.15	29.6 min	O=C(/C=C/c1c(C(=O)[O-])[nH]c2cc(Cl)cc(Cl)c12)Nc1ccc(CNC(=O)NC2CCOCC2)cc1.[Na+]	
-8.62		CCNC(=O)NCc1ccc(NC(=O)/C=C/c2c(C(=O)[O-])[nH]c3cc(Cl)cc(Cl)c23)cc1.[Na+]	
-8.67	40.7 min	NC(=O)NCc1ccc(NC(=O)/C=C/c2c(C(=O)[O-])[nH]c3cc(Cl)cc(Cl)c23)cc1.[Na+]	Ki [3]: 105 µM; ED50 (Mus musculus [1]): 0.07 mg/kg; ED50 (Mus musculus [2]): 2 mg/kg; Log Ki [4]: -3.48; Infarct volume (Rattus norvegicus [5]): 54.7 mm**3; Infarct volume (Rattus norvegicus [6]): 61.9 mm**3; damage reduction (Rattus norvegicus [7]): 41% [middle of 5 runs]; Infarct volume (Rattus norvegicus [8]): 36.4 mm**3; Infarct volume (Rattus norvegicus [9]): 38.9 mm**3; Infarct volume (Rattus norvegicus [10]): 27.8 mm**3; ED50 [11]: 0.2 mg/kg; Log Ki [12]: -4.68
-7.7		O=C(/C=C/c1c(C(=O)[O-])[nH]c2cc(Cl)cc(Cl)c12)Nc1ccc(CNC(=O)Nc2ccccc2)cc1.[Na+]	
-8.2	33.9 min	NC(=O)NCCc1ccc(NC(=O)/C=C/c2c(C(=O)[O-])[nH]c3cc(Cl)cc(Cl)c23)cc1.[Na+]	ED50 (Mus musculus [1]): 0.14 mg/kg; ED50 (Mus musculus [2]): 17.3 mg/kg
-8.25		O=C(/C=C/c1c(C(=O)[O-])[nH]c2cc(Cl)cc(Cl)c12)Nc1ccc(CNC(=O)NC2CC2)cc1.[Na+]	
-8.57		O=C(O)CNC(=O)NCc1ccc(NC(=O)/C=C/c2c(C(=O)[O-])[nH]c3cc(Cl)cc(Cl)c23)cc1.[Na+]	
-8.49	60.1 min	O=C(/C=C/c1c(C(=O)[O-])[nH]c2cc(Cl)cc(Cl)c12)Nc1ccccc1.[Na+] [GAVESTINEL SODIUM]	ED50 (Mus musculus [1]): 0.06 mg/kg; ED50 (Mus musculus [2]): 6 mg/kg
	12.1 min	O=c1[nH]c2cc(Cl)c(Cl)c([N+](=O)[O-])c2[nH]c1=O [LICOSTINEL]	
